# Measured values taken from article PMC2532710 (Nucleic Acids Research, 2008).
# Key:
# [1] = tested on: RecG binding to HJ substrate; experiment: RecG/; set-up: species or system Escherichia coli
# protein-free HJ DNA [2] = experiment: peptide/RecG band shift assay on HJ; type: binding; details: read-out: dissociation constant (Kd) by band shift assay; peptide dimer, HJ
# HJ substrate = experiment: dissociation from HJ; type: binding
# RecG/HJ complex = experiment: displacement of RecG from HJ DNA; type: binding, Escherichia coli; details: 0.1 μM (WRWYCR)2
# [3] = tested on: replication fork substrate; experiment: 2-AP fluorescence quenching, replication fork; type: binding
# Outline: (§1)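 Substrates were annealed from oligos (boiled 5 min, slow-cooled), gel-purified on native 12% PAGE and quantified spectrophotometrically. After ≥10 min equilibration, emission was read at 330–430 nm (excitation 315 nm). Adenine-substituted spectra were subtracted, and fold decrease at 370 nm was taken versus no peptide.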
# [4] = tested on: fork substrate with only the lagging strand; experiment: 2-AP fluorescence quenching, lagging strand fork; type: binding
# Outline: as §1
# [5] = tested on: fork substrate with only the leading strand; experiment: 2-AP fluorescence quenching, leading strand fork; type: binding
# Outline: as §1
# flayed duplex molecule = experiment: 2-AP fluorescence quenching, flayed duplex; type: binding
# Outline: as §1
# [6] = tested on: 1AP1 oligonucleotide alone (ssDNA); experiment: 2-AP fluorescence quenching, single oligonucleotide; type: binding
# Holliday junction = experiment: 2-AP titration Kd, Holliday junction; type: binding; details: Kd ratio, n = 1
# Outline: (§2)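 Each substrate carried 2-AP at strand 4, position 2 and was used at 0.1 μM in 20 mM Tris-HCl pH 7.8, 25 mM NaCl, 1 mM EDTA, 1.6% DMSO at 24°C. Peptide dimer added in 2-fold steps from 0.003125 μM, 3 min each. Excitation 315 nm, emission 330–430 nm. Adenine background subtracted, 365–375 nm averaged. Fc fitted by least squares to pooled 2–3 dilution series. Value given as Kd relative to HJ Kd.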
# Complete fork = experiment: 2-AP titration Kd, complete fork; type: binding; details: Kd ratio, n = 1
# Outline: as §2
# Lagging strand fork = experiment: 2-AP titration Kd, lagging strand fork; type: binding; details: Kd ratio, n = 1
# Outline: as §2
# Flayed fork = experiment: 2-AP titration Kd, flayed fork; type: binding; details: Kd ratio, n = 1
# Outline: as §2
# Oligo = experiment: 2-AP titration Kd, oligo; type: binding; details: Kd ratio, n = 1
# Outline: as §2
# [7] = tested on: RecG binding to HJ substrate; details: cited from earlier work
# protein-free HJ DNA [8] = details: cited from earlier work
# RecG helicase = details: cited from earlier work
# RuvABC complex = details: cited from earlier work
# human RAD54 protein = details: cited from earlier work
# [9] = tested on: replication fork substrates; details: ref K. Kepple, Ph.D. Thesis, 2006; cited from earlier work
# linear dsDNA = details: cited from earlier work
substance,measurement,setting,value
(WRWYCR)2 (disulfide),mechanism of inhibition of RecG,[1],competitive mechanism
same,inhibition of RecG binding to HJ,"[1]; 0.02 μM RecG, 0.025 μM peptide dimer, 2 nM HJ",strongly inhibited
same,inhibition of RecG binding to HJ,"[1]; 0.02 μM RecG, 0.1 μM peptide, 2 nM HJ",almost completely inhibited
same,inhibition of RecG binding to HJ,"[1]; 0.2 μM RecG, 0.025 μM peptide",only weak inhibition
same,"inhibition of RecG–DNA complexes, order of addition","[1]; data not shown, Saha and Segall, unpublished data",occurs whether the peptide is added to DNA 10 min before or after RecG
same,Kd,protein-free HJ DNA [2],12.5 nM
same,time for half of bound peptide to dissociate,"HJ substrate; 0.015 μM (WRWYCR)2, 1 nM labeled HJ, 0.2 μM unlabeled HJ (200X), 4°C",More than an hour
same,dissociation slower than RecG,"HJ substrate; peptide vs RecG, from HJ",about 2 X
same,disappearance of band with two RecG monomers per HJ,RecG/HJ complex,takes far longer to disappear
same,fold decrease in 2-AP fluorescence at 370 nm,"[3]; Fork-1AP1 (central base), 0.05 μM dimer, 0.25:1",1.0 fold
same,fold decrease in 2-AP fluorescence at 370 nm,"[3]; Fork-1AP1 (central base), 0.2 μM dimer, 1:1",1.0 fold
same,fold decrease in 2-AP fluorescence at 370 nm,"[3]; Fork-1AP1 (central base), 0.8 μM dimer, 4:1",1.2 fold
same,fold decrease in 2-AP fluorescence at 370 nm,"[3]; Fork-3AP2, 0.2 μM dimer, 1:1",1.0 fold
same,fold decrease in 2-AP fluorescence at 370 nm,"[3]; Fork-3AP2, 1.6 μM dimer, 8:1",1.2 fold
same,fold decrease in 2-AP fluorescence at 370 nm,"[3]; Fork-4AP1 (central base), 0.05 μM dimer, 0.25:1",1.0 fold
same,fold decrease in 2-AP fluorescence at 370 nm,"[3]; Fork-4AP1 (central base), 1.6 μM dimer, 8:1",1.7 fold
same,fold decrease in 2-AP fluorescence at 370 nm,"[3]; Fork-4AP2 (central base), 0.05 μM dimer, 0.25:1",1.0 fold
same,fold decrease in 2-AP fluorescence at 370 nm,"[3]; Fork-4AP2 (central base), 0.2 μM dimer, 1:1",1.0 fold
same,fold decrease in 2-AP fluorescence at 370 nm,"[3]; Fork-4AP3, 0.05 μM dimer, 0.25:1",1.0 fold
same,fold decrease in 2-AP fluorescence at 370 nm,"[3]; Fork-4AP3, 0.2 μM dimer, 1:1",1.0 fold
same,fold decrease in 2-AP fluorescence at 370 nm,"[3]; Fork-4AP3, 0.8 μM dimer, 4:1",1.2 fold
same,fold decrease in 2-AP fluorescence at 370 nm,"[3]; Fork-4AP4, 0.05 μM dimer, 0.25:1",1.0 fold
same,fold decrease in 2-AP fluorescence at 370 nm,"[3]; Fork-4AP4, 0.2 μM dimer, 1:1",1.0 fold
same,fold decrease in 2-AP fluorescence at 370 nm,"[3]; Fork-4AP4, 0.8 μM dimer, 4:1",1.0 fold
same,fold decrease in 2-AP fluorescence at 370 nm,"[3]; Fork-4AP4, 1.6 μM dimer, 8:1",1.2 fold
same,fold decrease in 2-AP fluorescence at 370 nm,"[4]; Lag-1AP1 (central base), 0.05 μM dimer, 0.25:1",1.0 fold
same,fold decrease in 2-AP fluorescence at 370 nm,"[4]; Lag-1AP1 (central base), 0.2 μM dimer, 1:1",1.0 fold
same,fold decrease in 2-AP fluorescence at 370 nm,"[4]; Lag-1AP1 (central base), 0.8 μM dimer, 4:1",1.3 fold
same,fold decrease in 2-AP fluorescence at 370 nm,"[4]; Lag-1AP1 (central base), 1.6 μM dimer, 8:1",2.0 fold
same,2-AP quenching,"[4]; Lag-1AP1, 4- and 8-fold molar excess",quenched
same,2-AP quenching,[4]; Lag-3AP2,only very weak quenching
same,fold decrease in 2-AP fluorescence at 370 nm,"[4]; Lag-3AP2, 0.05 μM dimer, 0.25:1",1.0 fold
same,fold decrease in 2-AP fluorescence at 370 nm,"[4]; Lag-3AP2, 0.2 μM dimer, 1:1",1.0 fold
same,fold decrease in 2-AP fluorescence at 370 nm,"[4]; Lag-4AP1 (central base), 0.05 μM dimer, 0.25:1",1.0 fold
same,fold decrease in 2-AP fluorescence at 370 nm,"[4]; Lag-4AP1 (central base), 0.8 μM dimer, 4:1",1.3 fold
same,fold decrease in 2-AP fluorescence at 370 nm,"[4]; Lag-4AP1 (central base), 1.6 μM dimer, 8:1",1.9 fold
same,2-AP quenching,[4]; Lag-4AP1 and Lag-4AP2,quenched strongly
same,fold decrease in 2-AP fluorescence at 370 nm,"[4]; Lag-4AP2 (central base), 0.05 μM dimer, 0.25:1",1.0 fold
same,fold decrease in 2-AP fluorescence at 370 nm,"[4]; Lag-4AP2 (central base), 0.8 μM dimer, 4:1",1.3 fold
same,fold decrease in 2-AP fluorescence at 370 nm,"[4]; Lag-4AP2 (central base), 1.6 μM dimer, 8:1",1.6 fold
same,fold decrease in 2-AP fluorescence at 370 nm,"[4]; Lag-4AP3, 0.05 μM dimer, 0.25:1",1.0 fold
same,fold decrease in 2-AP fluorescence at 370 nm,"[4]; Lag-4AP3, 0.2 μM dimer, 1:1",1.0 fold
same,fold decrease in 2-AP fluorescence at 370 nm,"[4]; Lag-4AP3, 0.8 μM dimer, 4:1",1.2 fold
same,fold decrease in 2-AP fluorescence at 370 nm,"[4]; Lag-4AP3, 1.6 μM dimer, 8:1",1.3 fold
same,2-AP quenching,[4]; Lag-4AP3 and Lag-4AP4,quenched relatively weakly
same,fold decrease in 2-AP fluorescence at 370 nm,"[4]; Lag-4AP4, 0.05 μM dimer, 0.25:1",1.0 fold
same,fold decrease in 2-AP fluorescence at 370 nm,"[4]; Lag-4AP4, 0.2 μM dimer, 1:1",1.0 fold
same,fold decrease in 2-AP fluorescence at 370 nm,"[4]; Lag-4AP4, 1.6 μM dimer, 8:1",1.0 fold
same,fold decrease in 2-AP fluorescence at 370 nm,"[5]; Lead-1AP1 (central base), 0.05 μM dimer, 0.25:1",1.0 fold
same,fold decrease in 2-AP fluorescence at 370 nm,"[5]; Lead-1AP1 (central base), 1.6 μM dimer, 8:1",1.3 fold
same,fold decrease in 2-AP fluorescence at 370 nm,"[5]; Lead-4AP1 (central base), 0.05 μM dimer, 0.25:1",1.0 fold
same,fold decrease in 2-AP fluorescence at 370 nm,"[5]; Lead-4AP1 (central base), 0.8 μM dimer, 4:1",1.3 fold
same,fold decrease in 2-AP fluorescence at 370 nm,"[5]; Lead-4AP1 (central base), 1.6 μM dimer, 8:1",1.7 fold
same,2-AP quenching,"[5]; Lead-4AP1, Lead-4AP2 and Lead-4AP3",all quenched by the peptide
same,fold decrease in 2-AP fluorescence at 370 nm,"[5]; Lead-4AP2 (central base), 0.05 μM dimer, 0.25:1",1.0 fold
same,fold decrease in 2-AP fluorescence at 370 nm,"[5]; Lead-4AP2 (central base), 0.8 μM dimer, 4:1",1.2 fold
same,fold decrease in 2-AP fluorescence at 370 nm,"[5]; Lead-4AP3, 0.05 μM dimer, 0.25:1",1.0 fold
same,fold decrease in 2-AP fluorescence at 370 nm,"[5]; Lead-4AP3, 0.8 μM dimer, 4:1",1.2 fold
same,fold decrease in 2-AP fluorescence at 370 nm,"[5]; Lead-4AP4, 0.2 μM dimer, 1:1",1.0 fold
same,fold decrease in 2-AP fluorescence at 370 nm,"[5]; Lead-4AP4, 1.6 μM dimer, 8:1",1.2 fold
same,2-AP quenching,[5]; Lead-4AP4 and Lead-1AP1,less sensitive
same,fold decrease in 2-AP fluorescence at 370 nm,"flayed duplex molecule; Flayed-1AP1 (central base), 1.6 μM dimer, 8:1",1.3 fold
same,fold decrease in 2-AP fluorescence at 370 nm,"flayed duplex molecule; Flayed-4AP1 (central base), 0.8 μM dimer, 4:1",1.2 fold
same,2-AP quenching,"flayed duplex molecule; Flayed-4AP1, 4AP2 and 4AP3, compared with leading strand fork",even less sensitive to quenching
same,fold decrease in 2-AP fluorescence at 370 nm,"flayed duplex molecule; Flayed-4AP2 (central base), 0.05 μM dimer, 0.25:1",1.0 fold
same,fold decrease in 2-AP fluorescence at 370 nm,"flayed duplex molecule; Flayed-4AP2 (central base), 0.8 μM dimer, 4:1",1.3 fold
same,fold decrease in 2-AP fluorescence at 370 nm,"flayed duplex molecule; Flayed-4AP3, 0.05 μM dimer, 0.25:1",1.0 fold
same,fold decrease in 2-AP fluorescence at 370 nm,"flayed duplex molecule; Flayed-4AP3, 0.8 μM dimer, 4:1",1.2 fold
same,fold decrease in 2-AP fluorescence at 370 nm,"flayed duplex molecule; Flayed-4AP3, 1.6 μM dimer, 8:1",1.3 fold
same,fold decrease in 2-AP fluorescence at 370 nm,"flayed duplex molecule; Flayed-4AP4, 0.05 μM dimer, 0.25:1",1.0 fold
same,fold decrease in 2-AP fluorescence at 370 nm,"flayed duplex molecule; Flayed-4AP4, 0.2 μM dimer, 1:1",1.0 fold
same,fold decrease in 2-AP fluorescence at 370 nm,"flayed duplex molecule; Flayed-4AP4, 1.6 μM dimer, 8:1",1.2 fold
same,2-AP quenching,flayed duplex molecule; Flayed-4AP4 and Flayed-1AP1,only weakly quenched
same,2-AP quenching,"[6]; 8-fold molar excess of peptide, data not shown",no significant quenching
same,2-AP quenching,[6]; 16-fold peptide excess,Quenching begins
same,2-AP quenching,[6]; 32-fold excess,increases
same,Fold reduced versus HJ,Holliday junction,1
same,Fold reduced versus HJ,Complete fork,4.4
same,Fold reduced versus HJ,Lagging strand fork,5.5
same,Fold reduced versus HJ,Flayed fork,43.9
same,Fold reduced versus HJ,Oligo,51.1
same,complexes formed when peptide and RecG are added together to HJ,[7],mostly peptide–HJ complexes
same,binding to free HJ DNA,protein-free HJ DNA [8],bind specifically to free HJ DNA
same,effect of Mg^2+ or spermidine on HJ binding,protein-free HJ DNA [8],strongly inhibited
same,inhibition of unwinding of branched DNA substrates by RecG,RecG helicase,inhibit unwinding of branched DNA substrates
same,inhibition of RecG by fork type,RecG helicase; fork with only lagging vs only leading strand,inhibits RecG most on a fork substrate with only the lagging strand and least on a fork substrate with only the leading strand
same,inhibition of HJ resolution by RuvABC,RuvABC complex,inhibit
same,IC50,"RuvABC complex; read-out: IC50, RuvABC",~50 nM
same,inhibition of D-loop unwinding activity,human RAD54 protein,inhibit the D-loop unwinding activity
same,binding to replication forks by band shift,[9],unable to detect binding
same,interaction with linear dsDNA,linear dsDNA,not with linear dsDNA
same,binding to dsDNA,linear dsDNA; high concentrations,binds to dsDNA nonspecifically at high concentrations
